What was measured:
[1] = substrate: CCCCC/C=C\C/C=C\C/C=C\C/C=C\CCCC(=O)Nc1ccccc1O
[2] = substrate: CCCCC/C=C\C/C=C\C/C=C\C/C=C\CCCC(=O)NCCO; experiment: (§1) V max value for hydrolysis by rat brain microsomal anandamide amidohydrolase (AAH).
Outline: (§2)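 Sprague–Dawley rat brain microsomes (105000g pellet) at 0.3 mg/mL protein, 37 °C, pH 7.4, BSA as carrier. Varied substrate concentrations, sampled at least four times within the linear initial range. Arachidonic acid formed measured by RP-HPLC (UV 204 nm, calibration curve). Initial velocity vs substrate concentration fitted to Michaelis–Menten.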

[3] = substrate: CCCCC/C=C\C/C=C\C/C=C\C/C=C\CCCC(N)=O; experiment: as §1
Outline: as §2

[4] = substrate: CCCCC/C=C\C/C=C\C/C=C\C/C=C\CCCC(=O)N[C@@H](C)CO; experiment: as §1
Outline: as §2

[5] = substrate: CCCCC/C=C\C/C=C\C/C=C\C/C=C\CCCC(=O)N[C@H](C)CO; experiment: as §1
Outline: as §2

[6] = substrate: CCCCC/C=C\C/C=C\C/C=C\C/C=C\CCCC(=O)NCCO; experiment: (§3) Km value for hydrolysis by rat brain microsomal anandamide amidohydrolase (AAH).
Outline: as §2

[7] = substrate: CCCCC/C=C\C/C=C\C/C=C\C/C=C\CCCC(=O)Nc1ccccc1O; experiment: as §3
Outline: as §2

[8] = substrate: CCCCC/C=C\C/C=C\C/C=C\C/C=C\CCCC(N)=O; experiment: as §3
Outline: as §2

[9] = substrate: CCCCC/C=C\C/C=C\C/C=C\C/C=C\CCCC(=O)N[C@@H](C)CO; experiment: as §3
Outline: as §2

[10] = substrate: CCCCC/C=C\C/C=C\C/C=C\C/C=C\CCCC(=O)N[C@H](C)CO; experiment: as §3
Outline: as §2

B1: Fatty-acid amide hydrolase 1 (Rattus norvegicus), P97612 (protein)
chain: MVLSEVWTTLSGVSGVCLACSLLSAAVVLRWTGRQKARGAATRARQKQRASLETMDKAVQRFRLQNPDLDSEALLTLPLLQLVQKLQSGELSPEAVFFTYLGKAWEVNKGTNCVTSYLTDCETQLSQAPRQGLLYGVPVSLKECFSYKGHDSTLGLSLNEGMPSESDCVVVQVLKLQGAVPFVHTNVPQSMLSFDCSNPLFGQTMNPWKSSKSPGGSSGGEGALIGSGGSPLGLGTDIGGSIRFPSAFCGICGLKPTGNRLSKSGLKGCVYGQTAVQLSLGPMARDVESLALCLKALLCEHLFTLDPTVPPLPFREEVYRSSRPLRVGYYETDNYTMPSPAMRRALIETKQRLEAAGHTLIPFLPNNIPYALEVLSAGGLFSDGGRSFLQNFKGDFVDPCLGDLILILRLPSWFKRLLSLLLKPLFPRLAAFLNSMRPRSAEKLWKLQHEIEMYRQSVIAQWKAMNLDVLLTPMLGPALDLNTPGRATGAISYTVLYNCLDFPAGVVPVTTVTAEDDAQMELYKGYFGDIWDIILKKAMKNSVGLPVAVQCVALPWQEELCLRFMREVEQLMTPQKQPS
[1]
  Vmax (nM min-1 mg-1): 3.17
[2]
  Vmax (nM min-1 mg-1): 1.4
[3]
  Vmax (nM min-1 mg-1): 2.89
[4]
  Vmax (nM min-1 mg-1): 0.39
[5]
  Vmax (nM min-1 mg-1): 0.37
[6]
  Km: 2.78 µM
[7]
  Km: 7.31 µM
[8]
  Km: 2.34 µM
[9]
  Km: 7.94 µM
[10]
  Km: 33 µM

From ChEMBL document CHEMBL1132600
